Experimental data taken from ChEMBL document CHEMBL4732187, “Tetrahydroindazole inhibitors of CDK2/cyclin complexes” (Eur J Med Chem, 2021).
Activity calls are given as the source filed them. The rule behind the calls is not given here.

Experiments:
CDK2/Cyclin A2 = CDK2/Cyclin A2 (Homo sapiens, UniProt P24941); experiment: Inhibition of human N-terminal GST-tagged CDK2 (1 to 298 residues)/Cyclin A (174 to 432 residues) expressed in Escherichia coli Turner (DE3) cells assessed as reduction in ADP formation using PKTPKKAKKL as substrate by resorufin dye based fluorescence assay
[1] = molecular target: Cyclin-dependent kinase 2/cyclin E1 (Homo sapiens, UniProt P24941); experiment: Inhibition of CDK2/Cyclin E (unknown origin) using histone H1 as substrate preincubated for 20 mins followed by 33P-ATP addition and measured after 2 hrs by filter binding method; format: protein-complex assay
[2] = molecular target: Cyclin-dependent kinase 2 (Homo sapiens, UniProt P24941); experiment: Binding affinity to T7-tagged CDK2 (unknown origin) expressed in bacteriophage infected Escherichia coli BL21 incubated for 1 hr by magnetic beads based qPCR anlaysis
CDK2/Cyclin A1 = CDK2/Cyclin A1 (Homo sapiens, UniProt P24941); experiment: Inhibition of CDK2/Cyclin A1 (unknown origin) using histone H1 as substrate preincubated for 20 mins followed by 33P-ATP addition and measured after 2 hrs by filter binding method; format: protein-complex assay
MCF7 = experiment: Antiproliferative activity against human MCF7 cells assessed as reduction in cell viability up to 200 uM after 72 hrs by alamarBlue assay; format: functional, cell-based; conditions: dose microM <=200, time 72.0 hrs
In short: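 MCF-7 cells seeded at 5000 per well and incubated overnight at 37 °C, 5% CO₂, then exposed to 8 concentrations from 0.00256 μM to 200 μM for 72 h. alamarBlue was then added and incubated 90 min at 37 °C. Proliferating cells were read by fluorescence (ex 530 nm, em 590 nm). Staurosporine served as positive control.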

CDK2/Cyclin O = CDK2/Cyclin O (Homo sapiens, UniProt P22674+P24941); experiment: Inhibition of CDK2/Cyclin-O (unknown origin) using histone H1 as substrate preincubated for 20 mins followed by 33P-ATP addition and measured after 2 hrs by filter binding method; format: protein-complex assay
[3] = Permeability across apical to basolateral side in MDCK cells assessed as drug recovery at 1 uM after 2 hrs by LC-MS/MS analysis; format: ADME, cell-based, Canis lupus familiaris; conditions: dog
In short: (§1)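 MDCK monolayers were washed twice with pre-warmed HBSS (10 mM HEPES, pH 7.4) and equilibrated for 30 min at 37 °C. Compound at 1 μM in HBSS (0.5% DMSO final) was added to the apical or the basolateral donor side. After 2 h at 37 °C, donor and receiver samples were quenched in cold methanol with internal standards and analysed by LC-MS/MS. Runs were in duplicate; 100 μM Lucifer Yellow checked monolayer integrity.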

[4] = Permeability across basolateral to apical side in MDCK cells at 1 uM after 2 hrs by LC-MS/MS analysis; format: ADME, cell-based, Canis lupus familiaris; conditions: dog; in short: as §1
[5] = Efflux ratio of apparent permeability across basolateral to apical side over apical to basolateral side in MDCK cells at 1 uM after 2 hrs by LC-MS/MS analysis; format: ADME, cell-based, Canis lupus familiaris; conditions: dog
In short: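 MDCK monolayers washed twice with pre-warmed HBSS (10 mM HEPES, pH 7.4) and equilibrated 30 min at 37 °C. 1 μM working solution (0.5% DMSO final) added to apical or basolateral donor side, 37 °C for 2 h, run in duplicate. Donor and receiver samples quenched in cold methanol with internal standards and quantified by LC-MS/MS. Monolayer integrity checked by Lucifer Yellow (100 μM) leakage.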

[6] = Apparent permeability across basolateral to apical side in MDCK cells at 1 uM after 2 hrs by LC-MS/MS analysis; format: ADME, cell-based, Canis lupus familiaris; conditions: dog; in short: as §1
[7] = Apparent permeability across apical to basolateral side in MDCK cells at 1 uM after 2 hrs by LC-MS/MS analysis; format: ADME, cell-based, Canis lupus familiaris; conditions: dog; in short: as §1

Compound	IC50 (CDK2/Cyclin A2)	other results
CC(C)Cc1nn(-c2ccccn2)c2c1C(=O)CC(C)(C)C2Br (stereo not drawn)	820 µM	–
Cc1nn(-c2ccccn2)c2c1C(=O)CC(C)(C)C2N=[N+]=[N-] (stereo not drawn)	4.5 µM	–
Cc1nn(-c2ccccn2)c2c1C(=O)CC(C)C2Br (cis isomer)	31 µM	–
Cc1nn(-c2ccccn2)c2c1C(=O)CC(C(C)C)C2Br (trans isomer)	130 µM	–
Cc1ccc(-n2nc(C)c3c2C(Br)C(C)(C)CC3=O)nc1 (stereo not drawn)	7.5 µM	–
CC1(C)CC(=O)c2cnn(-c3ccccn3)c2C1	> 1000 µM	–
Cc1nn(-c2ccc(C(F)(F)F)cn2)c2c1C(=O)CC(C)(C)C2Br (stereo not drawn)	6.7 µM	–
Cc1nn(-c2ccc(Cl)nn2)c2c1C(=O)CC(C)(C)C2Br (stereo not drawn)	26 µM	–
Cc1nn(-c2ccc(Cl)cn2)c2c1C(=O)CC(C)(C)C2Br (stereo not drawn)	3 µM	–
Cc1nn(S(=O)(=O)c2ccc([N+](=O)[O-])cc2)c2c1C(=O)CC(C)(C)C2Br (stereo not drawn)	> 1000 µM	–
Cc1nn(-c2ccccn2)c2c1C(=O)CC(C)(C)C2F (stereo not drawn)	21 µM	–
Cc1nn(-c2ccccn2)c2c1C(=O)NCC(C)(C)C2Br (stereo not drawn)	12 µM	–
Cc1nn(-c2ccccn2)c2c1C(=O)CC(C)(C)C2O (stereo not drawn)	110 µM	–
Cc1nn(-c2ccncn2)c2c1C(=O)CC(C)(C)C2Br (stereo not drawn)	1.5 µM	IC50 [1]: 0.0089 µM; Kd [2]: 4.5 µM; IC50 (CDK2/Cyclin A1): 0.0464 µM; Activity (MCF7): inactive; IC50 (CDK2/Cyclin O): 0.0416 µM
Cc1nn(-c2ccccn2)c2c1C(=O)CC(C)(C)C2Sc1ccccc1 (stereo not drawn)	12 µM	–
Cc1nn(-c2ncccc2C(F)(F)F)c2c1C(=O)CC(C)(C)C2Br (stereo not drawn)	460 µM	–
Cc1nn(-c2ccccn2)c2c1C(=O)CC(C)C2Br (stereo in doubt)	4.8 µM	–
COc1cccc(-n2nc(C)c3c2C(Br)C(C)(C)CC3=O)n1 (stereo not drawn)	2.1 µM	–
CC1(C)CC(=O)c2cnn(-c3ccccn3)c2C1Br (stereo not drawn)	160 µM	–
Cc1nn(-c2ccccn2)c2c1C(O)CC(C)(C)C2Br (stereo not drawn)	560 µM	–
Cc1nn(-c2ccc3ccccc3c2)c2c1C(=O)CC(C)(C)C2Br (stereo not drawn)	37 µM	–
COC(=O)CC(=O)Nc1ccc(-n2nc(C)c3c2C(Br)C(C)(C)CC3=O)nc1 (stereo not drawn)	2.7 µM	–
COC1c2c(c(C)nn2-c2ccccn2)C(=O)CC1(C)C (stereo not drawn)	46 µM	–
Cc1nn(-c2ccccn2)c2c1C(=O)CC(C)(C)C2S(=O)(=O)c1ccccc1 (stereo not drawn)	107 µM	–
Cc1nn(-c2ccccn2)c2c1C(=O)CC(C)(C)C2N(C)C (stereo not drawn)	630 µM	–
Cc1nn(-c2ncccc2C(F)(F)F)c2c1C(=O)C(Br)C(C)(C)C2 (stereo not drawn)	230 µM	–

Compound	IC50 (CDK2/Cyclin A2)	other results
Cc1cccnc1-n1nc(C)c2c1CC(C)(C)C(Br)C2=O (stereo not drawn)	180 µM	–
Cc1nn(-c2ccncc2)c2c1C(=O)CC(C)(C)C2Br (stereo not drawn)	10.5 µM	–
Cc1nn(-c2ccc(NS(N)(=O)=O)cn2)c2c1C(=O)CC(C)(C)C2Br (stereo not drawn)	2.4 µM	–
Cc1nn(-c2nc3ccccc3s2)c2c1C(=O)CC(C)(C)C2Br (stereo not drawn)	> 1000 µM	–
Cc1nn(-c2ccccn2)c2c1C(=O)NCC(C)(C)C2	> 1000 µM	–
Cc1nn(-c2nccs2)c2c1C(=O)CC(C)(C)C2Br (stereo not drawn)	2.2 µM	IC50 [1]: 0.0023 µM; Kd [2]: 4.8 µM; IC50 (CDK2/Cyclin A1): 0.0243 µM; Activity (MCF7): inactive; IC50 (CDK2/Cyclin O): 0.0331 µM
Cc1nn(-c2ccccn2)c2c1C(=O)CC(c1ccccc1)C2Br (stereo not drawn)	> 1000 µM	–
C[C@H]1O[C@@H](O[C@H]2[C@@H](O)C[C@H](O[C@H]3[C@@H](O)C[C@H](O[C@H]4CC[C@@]5(C)[C@H](CC[C@@H]6[C@@H]5C[C@@H](O)[C@]5(C)[C@@H](C7=CC(=O)OC7)CC[C@]65O)C4)O[C@@H]3C)O[C@@H]2C)C[C@H](O)[C@@H]1O [DIGOXIN]	–	Drug recovery [3]: 77.1%; Drug recovery [4]: 83.7%
Cc1nn(-c2ccccn2)c2c1C(=O)CC(C)(C)C2Cl (stereo not drawn)	4.9 µM	–
Cc1nn(-c2ncccn2)c2c1C(=O)CC(C)(C)C2Br (stereo not drawn)	9.3 µM	–
Cc1nn(-c2cnccn2)c2c1C(=O)CC(C)(C)C2Br (stereo not drawn)	97 µM	–
Cc1cccnc1-n1nc(C)c2c1C(Br)C(C)(C)CC2=O (stereo not drawn)	> 1000 µM	–
Cc1nn(CCC#N)c2c1C(=O)CC(C)(C)C2Br (stereo not drawn)	> 1000 µM	–
COCCc1ccc(OCC(O)CNC(C)C)cc1 (stereo not drawn) [METOPROLOL]	–	Drug recovery [3]: 90.7%; Ratio [5]: 0.79; Drug recovery [4]: 90.4%; Papp B→A at 2 h, 1 µM [6]: 21.2 ×10⁻⁶ cm/s; Papp A→B at 2 h, 1 µM [7]: 26.9 ×10⁻⁶ cm/s
Cc1nn(-c2ccccn2)c2c1C(=O)CCC2Br (stereo not drawn)	130 µM	–
Cc1nn(-c2ccccn2)c2c1NC(=O)CC(C)(C)C2	> 1000 µM	–
Cc1nn(-c2ccc(NS(C)(=O)=O)cn2)c2c1C(=O)CC(C)(C)C2Br (stereo not drawn)	19 µM	–
Cc1nn(-c2ccccn2)c2c1C(=O)CC(C)(C)C2N (stereo not drawn)	350 µM	–
Cc1nn(-c2ccccn2)c2c1/C(=N/O)CC(C)(C)C2Br (stereo not drawn)	59 µM	–
Cc1nn(-c2ccccn2)c2c1C(=O)CC(C)(C)C2C (stereo not drawn)	200 µM	–
CC(=O)Nc1ccc(-n2nc(C)c3c2C(Br)C(C)(C)CC3=O)nc1 (stereo not drawn)	3.6 µM	–
Cc1ccc(NC(=O)c2ccc(CN3CCN(C)CC3)cc2)cc1Nc1nccc(-c2cccnc2)n1 [IMATINIB]	–	Drug recovery [3]: 56.6%; Drug recovery [4]: 69.9%
Cc1nn(-c2ccccn2)c2c1C(=O)CC(C(C)C)C2Br (stereo in doubt)	470 µM	–
Cc1nn(-c2ccc(N)cn2)c2c1C(=O)CC(C)(C)C2Br (stereo not drawn)	4.6 µM	–
Cc1nn(-c2ccc([N+](=O)[O-])cn2)c2c1C(=O)CC(C)(C)C2Br (stereo not drawn)	3.1 µM	–
Cc1nn(-c2ccccn2)c2c1C(=O)CC(C)(C)C2	110 µM	–
